# Data: paper PMC3076219 (European journal of immunology, 2009)
# Columns and labels:
# [1] = test system: CXCR2; assay: Block of anti-CXCR2 antibody binding to neutrophils; format: cell-based, human; conditions: LL-37 treated neutrophils; Supporting Information Fig. 6A
# [2] = test system: CXCR1; assay: CXCR1 surface expression on neutrophils, flow cytometry; format: cell-based, human
# Summary of the method: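 Human blood neutrophils were isolated by dextran sedimentation and Ficoll (>95% CD16+) and held at 5×10^6/mL in RPMI 1640 with 1% FBS. They were treated 3h with a dose series (test peptide 1–10 µM; chemokines 1, 5, 10, 50 nM) or with 5 µM for 0.5–3h. Cells were blocked in 10% human serum and stained with anti-CXCR1-APC/anti-CXCR2-FITC or anti-P2X7-FITC, plus anti-CD16. Read-out was flow cytometry GMFI.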
# [3] = test system: CXCR2 transfected HEK293 cells; assay: Secondary necrosis of CXCR2 transfected HEK293 cells; format: cell-based; conditions: Supporting information Fig. 4
# [4] = test system: CXCR1; assay: Confocal analysis of CXCR1 internalization in neutrophils; format: cell-based, human; conditions: LL-37 5 µM or CXCL8 50 nM, 1 h, 37°C; Fig. 8
# Summary of the method: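 Neutrophils came from citrated donor blood by dextran sedimentation and Ficoll gradient. […] Cells were fixed in 2% paraformaldehyde, permeabilised with saponin and blocked with human serum. Anti-CXCR1 or anti-CXCR2 mAb (4°C), then Alexa 488 anti-mouse IgG, DAPI mount, confocal imaging; three independent experiments.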
# [5] = test system: CXCR2; conditions: LL-37 treated neutrophils; ref [15]; cited from earlier work
# [6] = test system: neutrophils; conditions: cited from earlier work
# [7] = test system: neutrophils; conditions: ref [15], cited from earlier work
# [8] = test system: 125I-CXCL8 specific binding sites on neutrophils (CXCR1/2); assay: Competition with 125I-CXCL8 for binding to neutrophils; design: species or system human; conditions: 1.25 nM 125I-CXCL8, 2h on ice, triplicate, dose-dependent, Fig. 5B
# [9] = test system: THP-1 cells; assay: Migration of THP-1 cells, 24-well Transwell; format: cell-based; conditions: LL-37 5 µM, CXCL1 50 nM, WKYMVm 5 µM, ATP 50 µM, BzATP 50 µM; 2 h, 37°C; Fig. 7E
# Summary of the method: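 CFSE-labelled monocytes or THP-1 cells (5 µM, 5 min RT) at 2×10^6/mL in phenol-red-free RPMI 1640 with 1% FBS went in the Transwell upper chamber (3-µm pores). Stimuli in the lower chamber included CXCL1 50 nM, WKYMVm 5 µM and ATP/BzATP 50 µM. Cells were used with or without 20 min preincubation with 10 µM CXCR2 antagonist. Incubation at 37 °C lasted 90 min for monocytes and 2 h for THP-1. Lower-well cells were read at 495 nm against a standard curve, in quadruplicate.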
# [10] = test system: CXCR1; assay: Calcium mobilization in HEK293/CXCR1 cells; format: cell-based, human; conditions: Indo-1; Fig. 7A-B
# Summary of the method: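 CXCR1-transfected HEK293 cells were loaded with 5 µM Indo-1-AM in 5 µM pluronic F-127/PBS for 30 min at RT. They were washed in cold PBS, spun at 200 × g for 10 min at 4 °C and suspended in PBS with calcium and magnesium. Stimulation followed baseline recording. Flow cytometric [Ca2+]i was read as the 405:485 nm emission ratio with 351 nm excitation. Three independent experiments.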
substance,measurement,setting,value
"LL-37: ~4.5 kD active α-helical peptide, C-terminal domain of human cathelicidin hCAP18",block of anti-CXCR2 antibody binding,[1],did not block anti-CXCR2 antibodiy binding
same,"CXCR1 surface expression, time course","[2]; LL-37 5 µM, 0.5-3h, Fig. 1C",not affected by LL-37 treatment
same,CXCR1 down-regulation at 10 µM,"[2]; LL-37 10 µM, 3h",does not down-regulate CXCR1
same,"generation of secondary necrotic cells, HEK293/CXCR2",[3],generation of secondary necrotic cells
same,CXCR1 translocation (internalization),[4],translocation of CXCR2 but not CXCR1 to the cytoplasmic granules
same,down-regulation among 21 cell surface markers,[5],only CXCR2 was specifically down-regulated
same,migration of neutrophils,"[6]; ref [3], [9], [10]","migration of human peripheral monocytes, neutrophils"
same,neutrophil migration (literature),[6]; ref [9],induces neutrophil migration
same,cytotoxicity,[7]; LL-37 10 µM,general cytotoxicity is observed at this dosage
same,toxic effect on freshly isolated neutrophils,[7]; annexin V negative,no toxic effect
same,maximum competition of 125I-CXCL8 binding,[8]; 2×10^6 cells,around 50%
same,displacement of 125I-CXCL8,[8],partly displace
same,stimulation of migration of THP-1 cells,[9],but not THP-1 cells
same,calcium mobilization in CXCR1 transfected HEK293 cells,[10],only CXCL8 gave a response
